Experimental data taken from ChEMBL document CHEMBL4390679 (J Med Chem, 2019).
The source made the active and inactive calls. No cut-off for these calls is given here. Starred links: 1 amine or outer side, 2 acyl side, 3 side chain; linkers in the order of their positions; H or OH if unused. Positions of bridges follow the written chain, without caps; N, C: chain ends. Non-standard residues stand in square brackets, D forms with d. Residues, ends and D or L forms follow the SMILES beside them. Abu(4-yl) = O=C([C@H](CC[*:3])N[*:1])[*:2]; X1 = O=C(CN(CCCO)[*:1])[*:2]

Legend:
Oxytocin receptor [1] = target: T1, Oxytocin receptor (Homo sapiens, UniProt P30559); assay: Agonist activity at recombinant human OTR expressed in HEK293 cells assessed as increase in intracellular calcium level measured at 3 secs interval for 5 mins by fura-2/AM dye based micro spectrofluorometric method; type: functional, cell-based
T1 sequence (P30559 whole entry): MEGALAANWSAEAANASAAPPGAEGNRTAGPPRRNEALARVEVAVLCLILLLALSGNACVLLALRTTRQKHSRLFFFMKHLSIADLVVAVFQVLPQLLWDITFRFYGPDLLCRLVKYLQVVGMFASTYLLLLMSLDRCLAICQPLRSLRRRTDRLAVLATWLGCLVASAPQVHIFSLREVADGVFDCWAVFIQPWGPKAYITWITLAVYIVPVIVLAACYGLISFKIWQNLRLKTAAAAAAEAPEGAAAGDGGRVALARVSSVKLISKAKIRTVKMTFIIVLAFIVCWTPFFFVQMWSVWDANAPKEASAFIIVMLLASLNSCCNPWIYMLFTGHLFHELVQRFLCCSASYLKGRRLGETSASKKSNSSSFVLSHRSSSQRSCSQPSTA

Oxytocin receptor [2] = target: T1, Oxytocin receptor; assay: Displacement of [3H]OT from recombinant human OTR expressed in HEK293 cell membranes measured after 1 hr
Vasopressin V1a receptor = Vasopressin V1a receptor (Homo sapiens, UniProt P37288); assay: Agonist activity at recombinant human V1a receptor expressed in HEK293 cells assessed as increase in intracellular calcium level measured at 3 secs interval for 5 mins by fura-2/AM dye based micro spectrofluorometric method; type: cell-based
Vasopressin V1b receptor = target: T2, Vasopressin V1b receptor (Homo sapiens, UniProt P47901); assay: Agonist activity at recombinant human V1b receptor expressed in HEK293 cells assessed as increase in intracellular calcium level measured at 3 secs interval for 5 mins by fura-2/AM dye based micro spectrofluorometric method; type: cell-based
T2 sequence (P47901 whole entry): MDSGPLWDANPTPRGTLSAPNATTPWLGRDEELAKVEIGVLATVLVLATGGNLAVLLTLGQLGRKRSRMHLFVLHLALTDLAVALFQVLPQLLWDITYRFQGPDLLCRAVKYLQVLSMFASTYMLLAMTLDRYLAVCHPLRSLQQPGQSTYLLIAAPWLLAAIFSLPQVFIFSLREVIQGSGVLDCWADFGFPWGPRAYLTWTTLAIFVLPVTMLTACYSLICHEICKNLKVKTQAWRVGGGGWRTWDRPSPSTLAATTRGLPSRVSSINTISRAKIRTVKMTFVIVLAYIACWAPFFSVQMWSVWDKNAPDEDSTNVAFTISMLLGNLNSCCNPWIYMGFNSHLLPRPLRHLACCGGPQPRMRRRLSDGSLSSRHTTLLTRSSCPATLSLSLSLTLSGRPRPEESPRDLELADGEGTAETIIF

Homo sapiens [3] = species on record: Homo sapiens; assay: Selectivity ratio of EC50 for recombinant human V1a receptor expressed in HEK293 cells to EC50 for recombinant human OTR expressed in HEK293 cells; type: cell-based
Method in brief: (§1)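 Agonist response measured in HEK-293 cells stably expressing human OTR, V1aR or V1bR, loaded with 1 µM fura-2/AM for 30 min at 37 °C, washed in HEPES-buffered saline pH 7.4. F340/F380 ratio read every 3 s for 5 min at 37 °C, normalized to baseline and to maximal OT (OTR) or AVP (V1aR, V1bR) response; EC50 taken from these curves. n = 3, 20 cells per dish.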

Homo sapiens [4] = species on record: Homo sapiens; assay: Selectivity ratio of EC50 for recombinant human V1b receptor expressed in HEK293 cells to EC50 for recombinant human OTR expressed in HEK293 cells; type: cell-based; method in brief: as §1
Mus musculus [5] = assay: Cognition enhancing effect in CD38 knock out Slc:ICR mouse sire model of autism spectrum disorder assessed as latency time to retrieve pups by sires at 100 ng/ml, ip administered as single dose measured after 30 mins by parental retrieval test (reference value: 600 sec); type: functional
Mus musculus [6] = assay: Cognition enhancing effect in CD38 knock out Slc:ICR mouse sire model of autism spectrum disorder assessed as latency time to retrieve pups by sires at 100 ng/ml, ip administered as single dose measured after 5 hrs by parental retrieval test (reference value: 233 +/- 68 sec); type: functional
Mus musculus [7] = assay: Cognition enhancing effect in CD38 knock out Slc:ICR mouse sire model of autism spectrum disorder assessed as latency time to retrieve pups by sires at 100 ng/ml, ip administered as single dose measured after 12 hrs by parental retrieval test (reference value: 233 +/- 68 sec); type: functional
Mus musculus [8] = assay: Cognition enhancing effect in CD38 knock out Slc:ICR mouse sire model of autism spectrum disorder assessed as latency time to retrieve pups by sires at 100 ng/ml, ip administered as single dose measured after 24 hrs by parental retrieval test (reference value: 233 +/- 68 sec); type: functional
Mus musculus [9] = assay: Antidepressant-like activity in CD38KOCC Slc:ICR mouse model of autism spectrum disorder assessed as immobility time at 100 ng/ml, ip administered as single dose for 30 mins prior to testing measured for last 4 mins of 6 mins test by tail suspension test (reference value: 74.2 +/- 2.9 sec); type: functional
Mus musculus [10] = assay: Cognition enhancing effect in CD38KOCC Slc:ICR mouse model of autism spectrum disorder assessed as sucrose consumption over water at 100 ng/ml, ip administered as single dose measured after 60 mins relative to control (reference value: 0.46 +/- 0.04); type: functional
Mus musculus [11] = assay: Cognition enhancing effect in CD38KOCC Slc:ICR mouse model of autism spectrum disorder assessed as sucrose consumption over water at 100 ng/ml, ip administered as single dose measured after 24 hrs relative to control (reference value: 0.46 +/- 0.04); type: functional
[12] = Plasma concentration in Slc:ICR mouse at 100 ng/g, iv measured immediately by LC-MS/MS analysis; type: ADME, organism-based; conditions: in vivo
Method in brief: (§2)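 Male ICR mice (30 g) were given 100 ng/g i.v. via the tail vein. Blood was taken by cardiac puncture immediately and at 5, 15 and 30 min; CSF was taken at 30 min or 12 h. Plasma was deproteinized with acetonitrile/methanol 1:1 containing [13C6,15N]OT internal standard and analysed by LC-MS/MS (C8 column, SRM).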

[13] = Half life in Slc:ICR mouse plasma during fast phase at 100 ng/g, iv measured for 15 mins by LC-MS/MS analysis; type: ADME, organism-based; method in brief: as §2
[14] = Half life in Slc:ICR mouse plasma during slow phase at 100 ng/g, iv measured for 15 to 60 mins by LC-MS/MS analysis; type: ADME, organism-based; method in brief: as §2
[15] = Drug level in Slc:ICR mouse cerebrospinal fluid at 100 ng/g, iv measured after 30 mins by LC-MS/MS analysis; type: ADME, organism-based; conditions: in vivo, 0.5 h, BLD = below limit of detection; method in brief: as §2
[16] = Drug level in Slc:ICR mouse cerebrospinal fluid at 100 ng/g, iv measured after 12 hrs by LC-MS/MS analysis; type: ADME, organism-based; conditions: in vivo, 12 h, BLD = below limit of detection; method in brief: as §2
[17] = Stability in mouse plasma assessed as parent compound remaining at 50 ng/ml measured after 2 hrs by LC-MS/MS analysis; type: ADME, cell-free; conditions: read-out: Stability
Method in brief: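 Pooled mouse plasma spiked to a final 50 ng/mL was incubated at 37 °C for 1–120 min, quenched with acetonitrile/methanol 1:1 plus internal standard, and analysed by LC-MS/MS. Percent of the initial concentration was calculated; 85–115% was taken as acceptable.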

[18] = target: T3, Oxytocin receptor (Homo sapiens) (UniProt P30559); assay: Displacement of [3H]OT from recombinant human OTR expressed in HEK293 cell membranes assessed as association rate constant for [3H]OT binding
T3 sequence (whole entry): T1 sequence (P30559 whole entry)
Method in brief: (§3)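 Membranes from HEK-293 cells stably expressing human OTR (5 µg/well) in 50 mM Tris, 10 mM MgCl2, 0.1% BSA, pH 7.4. [3H]OT added at 200 pM, 500 pM and 1 nM; bound and free separated by rapid filtration at multiple time points to build association curves. Kon and Koff fitted; t1/2 from Koff = ln2/t1/2. Two experiments, each in duplicate.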

[19] = target: T3, Oxytocin receptor (Homo sapiens); assay: Displacement of [3H]OT from recombinant human OTR expressed in HEK293 cell membranes assessed as dissociation rate constant for [3H]OT binding; method in brief: as §3
[20] = target: T3, Oxytocin receptor (Homo sapiens); assay: Displacement of [3H]OT from recombinant human OTR expressed in HEK293 cell membranes assessed as dissociation half life for [3H]OT binding; method in brief: as §3
Mus musculus [21] = assay: Antidepressant-like activity in CD38KOCC Slc:ICR mouse model of autism spectrum disorder assessed as immobility time at 100 ng/ml, ip administered as single dose for 24 hrs prior to testing measured for last 4 mins of 6 mins test by tail suspension test (reference value: 56.5 +/- 18.8 sec)
Mus musculus [22] = assay: Cognition enhancing effect in CD38 knock out Slc:ICR mouse sire model of autism spectrum disorder assessed as latency time to retrieve pups by sires at 0.3 mL, ip administered as single dose measured after 30 mins by parental retrieval test (reference value: 600 sec); type: functional
Mus musculus [23] = assay: Cognition enhancing effect in CD38 knock out Slc:ICR mouse sire model of autism spectrum disorder assessed as decrease in latency time to retrieve pups by sires at 0.3 mL, ip administered as single dose measured after 6 hrs by parental retrieval test; type: functional, organism-based
Mus musculus [24] = assay: Cognition enhancing effect in CD38KOCC Slc:ICR mouse model of autism spectrum disorder assessed as increase in sucrose consumption over water at 100 ng/ml, ip administered as single dose measured after 24 hrs; type: functional, organism-based
Mus musculus [25] = assay: Antidepressant-like activity in CD38KOCC Slc:ICR mouse model of autism spectrum disorder assessed as decrease in immobility time at 100 ng/ml, ip administered as single dose for 24 hrs prior to testing measured for last 4 mins of 6 mins test by tail suspension test

Sequence of Vasopressin V1a receptor (P37288 whole entry): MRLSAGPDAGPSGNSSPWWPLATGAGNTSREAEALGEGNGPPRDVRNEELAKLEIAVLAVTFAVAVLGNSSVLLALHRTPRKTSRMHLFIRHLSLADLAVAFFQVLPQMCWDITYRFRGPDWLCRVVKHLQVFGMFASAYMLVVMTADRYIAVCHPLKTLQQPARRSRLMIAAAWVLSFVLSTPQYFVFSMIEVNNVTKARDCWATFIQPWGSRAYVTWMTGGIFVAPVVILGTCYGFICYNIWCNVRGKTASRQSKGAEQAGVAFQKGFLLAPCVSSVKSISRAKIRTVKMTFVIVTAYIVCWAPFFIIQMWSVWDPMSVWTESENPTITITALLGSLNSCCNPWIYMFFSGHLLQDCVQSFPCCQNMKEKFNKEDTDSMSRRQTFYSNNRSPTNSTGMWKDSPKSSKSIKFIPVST

SMILES	EC50 (Oxytocin receptor [1]) [nM]	Ki (Oxytocin receptor [2]) [nM]	EC50 (Vasopressin V1a receptor) [nM]	EC50 (Vasopressin V1b receptor) [nM]	Ratio EC50 (Homo sapiens [3])	Ratio EC50 (Homo sapiens [4])	Time (Mus musculus [9]) [s]	Cp [12] [ng/mL]	half-life [13] [min]	half-life [14] [min]	remaining at 2 h, 50 ng/ml [17] [%]	other results
CC[C@H](C)[C@@H]1NC(=O)[C@H](Cc2ccc(O)cc2)NC(=O)[C@@H](N)CCSC[C@@H](C(=O)N(CCCO)CC(=O)N[C@@H](CC(C)C)C(=O)NCC(N)=O)NC(=O)[C@H](CC(N)=O)NC(=O)[C@H](CCC(N)=O)NC1=O (H-[Abu(4-yl)]YIQNC[X1]LG-NH2; thioether 1-6)	0.15	3	> 10	> 10	> 66.6	> 66.6						
CC[C@H](C)[C@@H]1NC(=O)[C@H](Cc2ccc(O)cc2)NC(=O)[C@@H](N)CSSC[C@@H](C(=O)N(CCCO)CC(=O)N[C@@H](CC(C)C)C(=O)NCC(N)=O)NC(=O)[C@H](CC(N)=O)NC(=O)[C@H](CCC(N)=O)NC1=O (H-CYIQNC[X1]LG-NH2; disulfide 1-6)	0.031	1.4	> 10	> 10	> 323	> 322	151.83	108	3.1	4.23	85 to 115	Time (Mus musculus [5]): 346 s; Time (Mus musculus [6]): 293 s; Time (Mus musculus [7]): 386 s; Time (Mus musculus [8]): 100 s; Ratio (Mus musculus [10]): 0.72; Ratio (Mus musculus [11]): 0.67; Drug uptake [15]: Bld; Drug uptake [16]: Bld; K [18]: 7.47 ×10⁶ /M/min; K [19]: 0.0175 min⁻¹; T1/2 [20]: 36.6 min; Time (Mus musculus [21]): 157.3 s
CC[C@H](C)[C@@H]1NC(=O)[C@H](Cc2ccc(O)cc2)NC(=O)[C@@H](N)CSSC[C@@H](C(=O)N2CCC[C@H]2C(=O)N[C@@H](CC(C)C)C(=O)NCC(N)=O)NC(=O)[C@H](CC(N)=O)NC(=O)[C@H](CCC(N)=O)NC1=O [OXYTOCIN]							171	334	2.91	8.84	85 to 115	Time (Mus musculus [22]): 240 s; Activity (Mus musculus [23]): inactive; Activity (Mus musculus [24]): inactive; Activity (Mus musculus [25]): inactive
